In general, pEC50 refers to the EC50 on a negative log10 scale, so that one unit is a factor of ten. Low values mean a high EC50, high ones a low EC50.

Consider 2 compounds from ChEMBL document CHEMBL4308856, “Novel 5-(quinuclidin-3-ylmethyl)-1,2,4-oxadiazoles to investigate the activation of the α7 nicotinic acetylcholine receptor subtype: Synthesis and electrophysiological evaluation” (Eur J Med Chem, 2018).

Type in all cases: cell-based
Assay [1] has as its target T1, Neuronal acetylcholine receptor subunit alpha-7 (Homo sapiens, UniProt P36544). Nature of the assay: Partial agonist activity at human alpha7 nAChR expressed in Xenopus laevis oocytes assessed as increase in net charge at 30 uM at -60 mV holding potential treated for 12 secs followed by compound washout for 181 secs by whole cell two electrode voltage-clamp assay relative to ACh. In outline: (§1)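 Human α7 nAChR expressed in Xenopus laevis oocytes, two-electrode voltage clamp at −60 mV with 3 M KCl electrodes. Ringer's with atropine, pH 7.2, perfused at 2 mL/min. Compound was applied at 30 μM for 12 s with a 181 s washout. Peak current and net charge were each normalized to the mean of two prior 60 μM ACh controls in the same oocyte; the peak/net-charge ratio was taken. Mean ± SEM, at least four oocytes.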

Assay [2] deals with T1, Neuronal acetylcholine receptor subunit alpha-7. Nature of the assay: Ratio of partial agonist activity at human alpha7 nAChR expressed in Xenopus laevis oocytes assessed as increase in peak current amplitude relative to ACh to partial agonist activity at human alpha7 nAChR expressed in Xenopus laevis oocytes assessed as increase in net charge relative to ACh. In outline:
as §1

Assay [3] has the same target. Nature of the assay: Partial agonist activity at human alpha7 nAChR expressed in Xenopus laevis oocytes assessed as increase in net charge at 3 uM at -60 mV holding potential treated for 12 secs followed by compound washout for 181 secs by whole cell two electrode voltage-clamp assay relative to ACh. In outline:
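Human α7 nAChR in Xenopus oocytes under two-electrode voltage clamp at −60 mV, perfused with Ringer's (pH 7.2, atropine) at 2 mL/min. Compound was given alone at 3 μM as a 12 s application followed by 181 s washout. Net-charge response was normalized to the average of two initial 60 μM ACh controls from the same oocyte.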
(Two-electrode voltage clamp holds a large cell at a set potential and records current.)

Assay [4] shares this target. Nature of the assay: Ratio of Silent agonist activity at human alpha7 nAChR expressed in Xenopus laevis oocytes assessed as increase in net charge in presence of type 2 PAM PNU-120596 relative to ACh to partial agonist activity at human alpha7 nAChR expressed in Xenopus laevis oocytes assessed as increase in net charge relative to ACh. In outline: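 PNU effectiveness: net-charge response of human α7 nAChR (Xenopus oocytes, −60 mV clamp) to compound co-applied with 10 μM PNU-120596, divided by the response to compound alone. Both responses were normalized to 60 μM ACh controls, with 12 s applications and 181 s washout.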

The target is the same in assay [5]. Briefly: Partial agonist activity at human alpha7 nAChR expressed in Xenopus laevis oocytes at -60 mV holding potential treated for 12 secs followed by compound washout for 181 secs by whole cell two electrode voltage-clamp assay relative to ACh.
The target is the same in assay [6]. Briefly: Silent agonist activity at human alpha7 nAChR expressed in Xenopus laevis oocytes assessed as increase in net charge at 30 uM at -60 mV holding potential treated for 12 secs followed by compound washout for 181 secs in presence of type 2 PAM PNU-120596 by whole cell two electrode voltage-clamp assay relative to ACh. In outline:
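α7 (human) expressed in Xenopus oocytes, voltage-clamped at −60 mV, Ringer's pH 7.2 with atropine at 2 mL/min. Compound (3, 10 or 30 μM) was co-applied with PNU-120596 for 12 s, then washed out for 181 s. Net charge was expressed relative to the mean of two preceding 60 μM ACh control responses in the same oocyte. Mean ± SEM, at least four oocytes.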

Assay [7] shares this target. Nature of the assay: Partial agonist activity at human alpha7 nAChR expressed in Xenopus laevis oocytes assessed as increase in peak current amplitude at 30 uM at -60 mV holding potential treated for 12 secs followed by compound washout for 181 secs by whole cell two electrode voltage-clamp assay relative to ACh. In outline:
as §1

Assay [8] shares this target. Nature of the assay: Antagonist activity at human alpha7 nAChR expressed in Xenopus laevis oocytes assessed as Ach-induced response by measuring residual activity at 30 uM at -60 mV holding potential treated for 12 secs followed by compound washout for 181 secs by whole cell two electrode voltage-clamp assay (Rvb =60%).
The target of assay [9] is T2, Neuronal acetylcholine receptor; alpha3/beta4 (Homo sapiens) (UniProt P30926+P32297). Nature of the assay: Antagonist activity at human alpha3beta4 nAChR expressed in Xenopus laevis oocytes assessed as inhibition of Ach-induced channel activation at 30 uM at -60 mV holding potential treated for 6 secs followed by compound washout for 241 secs by whole cell two electrode voltage-clamp assay.

In assay [10] the target is T1, Neuronal acetylcholine receptor subunit alpha-7. Briefly: Antagonist activity at human alpha7 nAChR expressed in Xenopus laevis oocytes assessed as inhibition of post control Ach-induced response by measuring residual activity at 30 uM at -60 mV holding potential treated for 12 secs followed by compound washout for 181 secs by whole cell two electrode voltage-clamp assay (Rvb =60%).

Assay [11] addresses T2, Neuronal acetylcholine receptor; alpha3/beta4 (Homo sapiens). Briefly: Antagonist activity at human alpha3beta4 nAChR expressed in Xenopus laevis oocytes assessed as inhibition of post-control Ach-induced channel activation at 30 uM at -60 mV holding potential treated for 6 secs followed by compound washout for 241 secs by whole cell two electrode voltage-clamp assay.

pEC50: −log10 of the molar value. Calls of active or inactive are those of the source. The calls are words filed in the database; no cut-off is given here.

T1 sequence (P36544 whole entry, the tested form may be a part): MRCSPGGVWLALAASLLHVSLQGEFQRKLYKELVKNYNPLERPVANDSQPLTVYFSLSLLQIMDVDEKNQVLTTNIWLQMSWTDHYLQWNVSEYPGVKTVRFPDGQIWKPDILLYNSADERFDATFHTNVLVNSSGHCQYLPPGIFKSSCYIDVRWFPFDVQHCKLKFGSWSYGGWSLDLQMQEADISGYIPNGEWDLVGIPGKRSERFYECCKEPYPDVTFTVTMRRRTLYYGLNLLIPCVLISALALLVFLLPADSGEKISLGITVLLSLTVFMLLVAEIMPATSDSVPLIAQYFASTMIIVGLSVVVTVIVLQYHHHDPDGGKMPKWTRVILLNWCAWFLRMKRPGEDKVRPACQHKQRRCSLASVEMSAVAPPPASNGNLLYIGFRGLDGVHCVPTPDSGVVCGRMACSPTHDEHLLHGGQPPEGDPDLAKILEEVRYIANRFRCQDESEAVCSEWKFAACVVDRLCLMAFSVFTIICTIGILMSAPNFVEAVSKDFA

With `c1coc(-c2noc(CC3CN4CCC3CC4)n2)c1` (stereo unspecified), the fold change (FC) in assay [1] was 0.575; in assay [3], 0.15; in assay [6], 32.3; in assay [7], 2.14. The Ratio in assay [2] came to 3.73; in assay [4], 56. In addition, the pEC50 in assay [5] is > 4.52.
On to `C[N+]12CCC(CC1)C(Cc1nc(-c3cccc(C(F)(F)F)c3)no1)C2` (stereo unspecified), for which the values for the Activity in assay [8] and in assay [10] were 10% and 60%, respectively. In assay [9], the inhibition entry is “Active”. Further, the fold change (FC) in assay [1] was found to be 0.035; in [6] it was 0.1; in [7], 0.077. Moreover, the Ratio in assay [2] was 2.2; in [4], 3. The inhibition entry in assay [11] is “inactive”.
